In ChEMBL document CHEMBL2146409, “Phenethyl nicotinamides, a novel class of Na(V)1.7 channel blockers: structure and activity relationship” (Bioorg Med Chem Lett, 2012):

What was measured:
[1] = Cmax in rat at 10 umol/kg, po; assay type: ADME, organism-based; set-up: dose 10 umol/kg, route oral; settings: in vivo
Summary of the method: (§1)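 Fasted male Sprague-Dawley rats dosed per orally at 10 µmol/kg. Three animals per administration per compound; plasma exposure and PK parameters derived.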

[2] = Half life in rat at 3 umol/kg, iv; assay type: ADME, organism-based; settings: in vivo
Summary of the method: (§2)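 Fasted male Sprague-Dawley rats given a single intravenous dose of 3 μmol/kg. Three animals per administration per compound; plasma PK parameters derived.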

[3] = Oral bioavailability in rat at 10 umol/kg; assay type: ADME, organism-based; settings: in vivo; summary of the method: as §1
Liver microsomes [4] = assay: Intrinsic clearance in rat liver microsomes; assay type: ADME, Microsome
[5] = Oral bioavailability in rat in presence of 1-aminobenzotriazole; settings: in vivo
[6] = Tmax in rat at 10 umol/kg, po; assay type: ADME, organism-based; settings: in vivo; summary of the method: as §1
Liver microsomes [7] = assay: Metabolic stability in human liver microsomes by glutathione trapping assay; assay type: ADME, Microsome
Rattus norvegicus [8] = assay: Dose normalized AUC in rat at 3 umol/kg, iv; assay type: ADME, organism-based; settings: in vivo; summary of the method: as §2
Rattus norvegicus [9] = assay: Dose normalised AUC in rat at 10 umol/kg, po; assay type: ADME, organism-based; settings: in vivo; summary of the method: as §1
[10] = Volume of distribution at steady state in rat at 3 umol/kg, iv; assay type: ADME, organism-based; settings: in vivo, read-out: Vdss; summary of the method: as §2
[11] = Half life in rat at 10 umol/kg, po; assay type: ADME, organism-based; settings: in vivo; summary of the method: as §1
[12] = Clearance in rat at 3 umol/kg, iv; assay type: ADME, organism-based; settings: in vivo; summary of the method: as §2
Liver microsomes [13] = assay: Intrinsic clearance in human liver microsomes; assay type: ADME, Microsome

SMILES: Cc1cnc(-c2c(F)ccc(F)c2CCNC(=O)c2ccc(COCC(F)(F)F)nc2)cn1
- Cmax [1]: 250 nM
- half-life [2]: 5.9 h
- bioavailability [3]: 7%
- CLH (Liver microsomes [4]): < 10 µL/min/µg
- bioavailability [5]: 40%
- Tmax [6]: 0.5 h
- Stability (Liver microsomes [7]): Stable
- AUC/dose (Rattus norvegicus [8]): 0.68 kg·h/L
- AUC/dose (Rattus norvegicus [9]): 0.05 kg·h/L
- Vd [10]: 1.74 L/kg
- half-life [11]: 2.3 h
- clearance [12]: 24.6 mL/min/kg
- CLH (Liver microsomes [13]): 21 µL/min/µg

SMILES: COc1ncc(-c2cccc(OC(F)F)c2CCNC(=O)c2ccc(OCCC(F)(F)F)nc2)cn1
- CLH (Liver microsomes [4]): 190 µL/min/µg
- CLH (Liver microsomes [13]): < 10 µL/min/µg

SMILES: COc1cnc(-c2c(F)ccc(F)c2CCNC(=O)c2ccc(COCC(F)(F)F)nc2)cn1
- Cmax [1]: 160 nM
- half-life [2]: 0.9 h
- bioavailability [3]: 5%
- CLH (Liver microsomes [4]): 45 µL/min/µg
- Tmax [6]: 0.67 h
- Stability (Liver microsomes [7]): Stable
- AUC/dose (Rattus norvegicus [8]): 1.3 kg·h/L
- AUC/dose (Rattus norvegicus [9]): 0.06 kg·h/L
- Vd [10]: 0.85 L/kg
- half-life [11]: 3 h
- clearance [12]: 13 mL/min/kg
- CLH (Liver microsomes [13]): 44 µL/min/µg

SMILES: Cc1ncc(-c2ccccc2CCNC(=O)c2ccc(OCCOCC(F)(F)F)nc2)cn1
- CLH (Liver microsomes [4]): < 10 µL/min/µg
- CLH (Liver microsomes [13]): 23 µL/min/µg

SMILES: COc1ncc(-c2c(C)ccc(F)c2CCNC(=O)c2ccc(OCC(F)(F)F)nc2)cn1
- CLH (Liver microsomes [4]): 35 µL/min/µg
- Stability (Liver microsomes [7]): Stable
- CLH (Liver microsomes [13]): 74 µL/min/µg

SMILES: COc1ncc(-c2ccc(C)nc2CCNC(=O)c2ccc(OCCC(F)(F)F)nc2)cn1
- CLH (Liver microsomes [4]): < 10 µL/min/µg
- Stability (Liver microsomes [7]): Stable
- CLH (Liver microsomes [13]): < 10 µL/min/µg

SMILES: COc1cnc(-c2ccccc2CCNC(=O)c2ccc(OCCC(F)(F)F)nc2)cn1
- CLH (Liver microsomes [4]): 129 µL/min/µg
- Stability (Liver microsomes [7]): Unstable
- CLH (Liver microsomes [13]): 124 µL/min/µg

SMILES: Cc1ncc(-c2ccccc2CCNC(=O)c2ccc(CNCCC(F)(F)F)nc2)cn1
- CLH (Liver microsomes [4]): < 10 µL/min/µg
- CLH (Liver microsomes [13]): 15 µL/min/µg

SMILES: COc1ncc(-c2cc(C)cnc2CCNC(=O)c2ccc(COCC(F)(F)F)nc2)cn1
- CLH (Liver microsomes [4]): < 10 µL/min/µg
- CLH (Liver microsomes [13]): < 10 µL/min/µg

SMILES: COc1ncc(-c2cccnc2CCNC(=O)c2ccc(OCCC(F)(F)F)nc2)cn1
- CLH (Liver microsomes [4]): < 10 µL/min/µg
- Stability (Liver microsomes [7]): Stable
- CLH (Liver microsomes [13]): < 10 µL/min/µg

SMILES: COc1ccc(CCNC(=O)c2ccc(OCCC(F)(F)F)nc2)c(-c2cnc(OC)nc2)c1
- CLH (Liver microsomes [4]): 150 µL/min/µg
- CLH (Liver microsomes [13]): 40 µL/min/µg

SMILES: COc1cnc(-c2ccccc2C(F)(F)CNC(=O)c2ccc(COCC(F)(F)F)nc2)cn1
- Cmax [1]: 1400 nM
- half-life [2]: 1.2 h
- bioavailability [3]: 27%
- CLH (Liver microsomes [4]): 16 µL/min/µg
- Tmax [6]: 0.33 h
- Stability (Liver microsomes [7]): Stable
- AUC/dose (Rattus norvegicus [8]): 1.5 kg·h/L
- AUC/dose (Rattus norvegicus [9]): 0.41 kg·h/L
- Vd [10]: 0.72 L/kg
- half-life [11]: 2.8 h
- clearance [12]: 11 mL/min/kg
- CLH (Liver microsomes [13]): < 10 µL/min/µg

SMILES: COc1ncc(-c2cccc3c2C[C@H](NC(=O)c2ccc(OCCC(F)(F)F)nc2)CO3)cn1
- Cmax [1]: 230 nM
- half-life [2]: 6.4 h
- bioavailability [3]: 26%
- Tmax [6]: 4.8 h
- Stability (Liver microsomes [7]): Stable
- AUC/dose (Rattus norvegicus [8]): 1.2 kg·h/L
- AUC/dose (Rattus norvegicus [9]): 0.32 kg·h/L
- Vd [10]: 7.2 L/kg
- half-life [11]: 7.6 h
- clearance [12]: 14 mL/min/kg

SMILES: COc1ncc(-c2cccc(Cl)c2CCNC(=O)c2ccc(OCCC(F)(F)F)nc2)cn1
- CLH (Liver microsomes [4]): < 10 µL/min/µg
- Stability (Liver microsomes [7]): Unstable
- CLH (Liver microsomes [13]): 17 µL/min/µg

SMILES: COc1ncc(-c2cccc(F)c2CCNC(=O)c2ccc(OCCC(F)(F)F)nc2)cn1
- CLH (Liver microsomes [4]): 13 µL/min/µg
- Stability (Liver microsomes [7]): Unstable
- CLH (Liver microsomes [13]): < 10 µL/min/µg

SMILES: COc1ncc(-c2ccccc2CCNC(=O)c2ccc(OCCC(F)(F)F)nc2)cn1
- CLH (Liver microsomes [4]): > 500 µL/min/µg
- CLH (Liver microsomes [13]): 17 µL/min/µg

SMILES: COc1ncc(-c2ccccc2C(F)(F)CNC(=O)c2ccc(COCC(F)(F)F)nc2)cn1
- Cmax [1]: 840 nM
- half-life [2]: 2 h
- bioavailability [3]: 34%
- CLH (Liver microsomes [4]): 13 µL/min/µg
- Tmax [6]: 0.75 h
- Stability (Liver microsomes [7]): Stable
- AUC/dose (Rattus norvegicus [8]): 0.71 kg·h/L
- AUC/dose (Rattus norvegicus [9]): 0.24 kg·h/L
- Vd [10]: 1.4 L/kg
- half-life [11]: 2.4 h
- clearance [12]: 23 mL/min/kg
- CLH (Liver microsomes [13]): < 10 µL/min/µg

SMILES: COc1ncc(-c2cccc(OC)c2CCNC(=O)c2ccc(OCCC(F)(F)F)nc2)cn1
- CLH (Liver microsomes [4]): 17 µL/min/µg
- CLH (Liver microsomes [13]): 45 µL/min/µg

SMILES: COc1ncc(-c2cccnc2C(C)CNC(=O)c2ccc(OCCC(F)(F)F)nc2)cn1 (stereo unspecified)
- CLH (Liver microsomes [4]): < 10 µL/min/µg
- CLH (Liver microsomes [13]): < 10 µL/min/µg

SMILES: COc1cnc(-c2c(OC)ccc(F)c2CCNC(=O)c2ccc(COCC(F)(F)F)nc2)cn1
- CLH (Liver microsomes [4]): 67 µL/min/µg
- CLH (Liver microsomes [13]): 46 µL/min/µg

SMILES: Cc1ncc(-c2ccccc2CCNC(=O)c2ccc(C(=O)NCCCC(F)(F)F)nc2)cn1
- CLH (Liver microsomes [4]): < 10 µL/min/µg
- Stability (Liver microsomes [7]): Unstable
- CLH (Liver microsomes [13]): 11 µL/min/µg

SMILES: COc1ncc(-c2cccc(C#N)c2CCNC(=O)c2ccc(OCCC(F)(F)F)nc2)cn1
- CLH (Liver microsomes [4]): 24 µL/min/µg
- Stability (Liver microsomes [7]): Stable
- CLH (Liver microsomes [13]): < 10 µL/min/µg

SMILES: Cc1ncc(-c2ccccc2CCNC(=O)c2ccc(COCC(F)(F)F)nc2)cn1
- CLH (Liver microsomes [4]): < 10 µL/min/µg
- Stability (Liver microsomes [7]): Unstable
- CLH (Liver microsomes [13]): < 10 µL/min/µg

SMILES: Cc1ncc(-c2ccccc2CCNC(=O)c2ccc(OCCC(F)(F)F)nc2)cn1
- CLH (Liver microsomes [4]): > 500 µL/min/µg
- Stability (Liver microsomes [7]): Unstable
- CLH (Liver microsomes [13]): 11 µL/min/µg

SMILES: COc1ncc(-c2cccnc2C(F)(F)CNC(=O)c2ccc(OCCC(F)(F)F)nc2)cn1
- CLH (Liver microsomes [4]): < 10 µL/min/µg
- CLH (Liver microsomes [13]): < 10 µL/min/µg

SMILES: O=C(NCCc1ccccc1-c1ccc(CO)nc1)c1ccc(OCCC(F)(F)F)nc1
- CLH (Liver microsomes [4]): 130 µL/min/µg
- CLH (Liver microsomes [13]): 10 µL/min/µg

SMILES: O=C(NCCc1ccccc1-c1cccnc1)c1ccc(OCCC(F)(F)F)nc1
- CLH (Liver microsomes [4]): > 500 µL/min/µg
- Stability (Liver microsomes [7]): Unstable
- CLH (Liver microsomes [13]): 160 µL/min/µg

SMILES: COc1ncc(-c2c(C)ccc(F)c2CCNC(=O)c2ccc(OCCC(F)(F)F)nc2)cn1
- CLH (Liver microsomes [4]): 230 µL/min/µg
- CLH (Liver microsomes [13]): 100 µL/min/µg

SMILES: O=C(NCCc1ccccc1-c1cnc(OC(F)F)cn1)c1ccc(OCCC(F)(F)F)nc1
- CLH (Liver microsomes [4]): 270 µL/min/µg
- CLH (Liver microsomes [13]): 210 µL/min/µg

SMILES: COc1cnc(-c2c(C)ccc(F)c2CCNC(=O)c2ccc(COCC(F)(F)F)nc2)cn1
- Cmax [1]: 530 nM
- half-life [2]: 0.9 h
- bioavailability [3]: 4%
- CLH (Liver microsomes [4]): 88 µL/min/µg
- Tmax [6]: 1.5 h
- Stability (Liver microsomes [7]): Unstable
- AUC/dose (Rattus norvegicus [8]): 0.91 kg·h/L
- AUC/dose (Rattus norvegicus [9]): 0.03 kg·h/L
- Vd [10]: 1.5 L/kg
- half-life [11]: 3.6 h
- clearance [12]: 19 mL/min/kg
- CLH (Liver microsomes [13]): 61 µL/min/µg

SMILES: COc1cnc(-c2cccc(F)c2C(F)(F)CNC(=O)c2ccc(COCC(F)(F)F)nc2)cn1
- CLH (Liver microsomes [4]): 24 µL/min/µg
- Stability (Liver microsomes [7]): Stable
- CLH (Liver microsomes [13]): < 10 µL/min/µg

SMILES: COc1cnc(-c2ccc(Cl)cc2CCNC(=O)c2ccc(COCC(F)(F)F)nc2)cn1
- CLH (Liver microsomes [13]): 72 µL/min/µg

SMILES: COc1ncc(-c2cccc(C)c2CCNC(=O)c2ccc(OCCC(F)(F)F)nc2)cn1
- Cmax [1]: 20 nM
- half-life [2]: 0.98 h
- bioavailability [3]: 0.6%
- CLH (Liver microsomes [4]): 32 µL/min/µg
- Tmax [6]: 0.25 h
- Stability (Liver microsomes [7]): Stable
- AUC/dose (Rattus norvegicus [8]): 0.33 kg·h/L
- AUC/dose (Rattus norvegicus [9]): 0.002 kg·h/L
- Vd [10]: 2.4 L/kg
- half-life [11]: 2.4 h
- clearance [12]: 50 mL/min/kg
- CLH (Liver microsomes [13]): 65 µL/min/µg
